Measurements: ChEMBL document CHEMBL1687906, “Discovery of novel and potent orally active calcium-sensing receptor antagonists that stimulate pulselike parathyroid hormone secretion: synthesis and structure-activity relationships of tetrahydropyrazolopyrimidine derivatives” (J Med Chem, 2011)
Values after ≈ are worked out from the molar mass of the structure shown. Active and inactive are the calls of the source. No cut-off for these calls is given here.

Legend:
[1] = molecular target: T1, Extracellular calcium-sensing receptor (Homo sapiens, UniProt P41180); assay: Inhibition of CaSR expressed in CHO cells incubated with compound for 10 mins measured after 1 hr by [35S]GTPgammaS binding assay; type: functional, cell-based
T1 sequence (P41180 whole entry): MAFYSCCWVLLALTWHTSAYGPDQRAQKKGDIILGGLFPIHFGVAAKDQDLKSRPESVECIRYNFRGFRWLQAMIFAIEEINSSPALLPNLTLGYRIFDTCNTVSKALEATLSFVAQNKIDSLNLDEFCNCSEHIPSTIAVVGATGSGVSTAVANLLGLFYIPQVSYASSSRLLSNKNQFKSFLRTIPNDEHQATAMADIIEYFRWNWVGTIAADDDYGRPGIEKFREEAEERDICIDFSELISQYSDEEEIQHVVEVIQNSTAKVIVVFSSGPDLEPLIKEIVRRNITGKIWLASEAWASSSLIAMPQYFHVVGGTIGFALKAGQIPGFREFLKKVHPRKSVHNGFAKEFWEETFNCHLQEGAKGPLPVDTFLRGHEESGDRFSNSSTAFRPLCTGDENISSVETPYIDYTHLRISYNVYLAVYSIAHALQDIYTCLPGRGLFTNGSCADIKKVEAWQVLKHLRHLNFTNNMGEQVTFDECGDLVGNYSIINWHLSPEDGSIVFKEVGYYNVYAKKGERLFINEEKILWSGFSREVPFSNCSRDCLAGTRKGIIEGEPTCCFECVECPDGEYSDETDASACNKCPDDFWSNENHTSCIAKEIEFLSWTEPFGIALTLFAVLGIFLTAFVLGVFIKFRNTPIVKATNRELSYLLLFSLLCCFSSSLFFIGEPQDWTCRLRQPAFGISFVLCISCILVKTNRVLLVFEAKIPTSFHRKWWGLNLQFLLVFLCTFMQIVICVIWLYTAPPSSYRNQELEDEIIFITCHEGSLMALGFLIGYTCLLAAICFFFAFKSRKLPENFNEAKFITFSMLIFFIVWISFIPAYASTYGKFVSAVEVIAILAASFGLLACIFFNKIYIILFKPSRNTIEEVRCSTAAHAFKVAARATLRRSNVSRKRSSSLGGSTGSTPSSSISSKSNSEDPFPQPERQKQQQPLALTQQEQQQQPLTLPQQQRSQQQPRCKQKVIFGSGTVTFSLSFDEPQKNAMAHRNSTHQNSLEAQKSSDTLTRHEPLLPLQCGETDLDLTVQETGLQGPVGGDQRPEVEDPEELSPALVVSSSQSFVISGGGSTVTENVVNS
Procedure, shortened: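 Membranes from CaSR-expressing CHO cells preincubated with compound for 10 min. Binding then run 1 h at room temperature in 20 mM HEPES pH 7.4, 100 mM NaCl, 1 mM MgCl2, 167 μg/mL DTT, 5 μM GDP, 0.4 nM [35S]GTPγS and 6 mM CaCl2. Samples filtered through GF/C and washed with PBS; radioactivity counted by scintillation. IC50 obtained by nonlinear regression.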

[2] = Thermodynamic solubility of the compound in aqueous buffer containing 20 mmol/L sodium glycochenodeoxycholate at pH 6.8 by HPLC analysis; type: physicochemical; conditions: aqueous buffer with 20 mmol/L sodium glycochenodeoxycholate
Procedure, shortened: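 Compound added to pH 6.8 aqueous buffer containing 20 mmol/L sodium glycochenodeoxycholate; after incubation, precipitate removed by filtration and filtrate concentration determined by HPLC.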

Caco-2 [3] = assay: Apparent permeability across apical to basolateral side of human Caco2 cells at 10 umol/L; type: ADME, cell-based; conditions: caco-2, 10 µM, in the assay text read “basolateral to apical” for “apical to basolateral”
Procedure, shortened: (§1)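 Confluent Caco-2 monolayers on collagen-coated polycarbonate Transwell membranes. Buffer is HBSS with 10 mmol/L HEPES, 15 mmol/L glucose and 1% BSA, pH 7.3-7.5. Compound at 10 μmol/L dosed apically (A-to-B) or basolaterally (B-to-A), 37 °C, 5% CO2. Receivers sampled at 1 and 2 h. Lucifer yellow integrity check and cell-free blank run. LC/MS/MS read-out; Papp calculated; duplicates.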

[4] = Metabolic stability in rat hepatic microsomes after 20 mins by HPLC/MS analysis; type: ADME; conditions: liver microsomes, read-out: Stability
Procedure, shortened: (§2)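 Hepatic microsomes, 0.2 mg/mL protein, in 50 mmol/L potassium phosphate pH 7.4 with […] test compound. An NADPH-generating system (MgCl2, glucose-6-phosphate, β-NADP+, G6PDH) added at 10% of the reaction volume. Incubated at 37 °C for 0 and 20 min.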

Caco-2 [5] = assay: Apparent permeability across apical to basolateral side in human Caco2 cells at 10 umol/L; type: ADME, cell-based; conditions: caco-2, 10 µM; procedure, shortened: as §1
[6] = Metabolic stability in human hepatic microsomes after 20 mins by HPLC/MS analysis; type: ADME; conditions: liver microsomes, read-out: Stability; procedure, shortened: as §2
[7] = Mean residence time in Crl:CD(SD) rat at 10 mg/kg, po; type: ADME, organism-based; parameters: dose 10 mg/kg, route oral; conditions: in vivo
Procedure, shortened: (§3)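 Nonfasted female Crl:CD(SD) rats, 12 weeks old, n = 3, given 10 mg/kg orally as a 0.5% methylcellulose suspension. Plasma collected at 0.25, 0.5, 1, 2, 4, 8 and 24 h, deproteinized with acetonitrile, diluted with 0.01 mol/L ammonium acetate. Drug measured by HPLC on an ODS column, ammonium acetate/acetonitrile 3/7, 40 °C, UV 262 nm.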

[8] = AUC (0 to 24 hrs) in Crl:CD(SD) rat at 10 mg/kg, po; type: ADME, organism-based; parameters: time < 24 hr, dose 10 mg/kg, route oral; conditions: plasma; procedure, shortened: as §3
[9] = Tmax in Crl:CD(SD) rat at 10 mg/kg, po; type: ADME, organism-based; parameters: dose 10 mg/kg, route oral; conditions: in vivo; procedure, shortened: as §3
[10] = Cmax in Crl:CD(SD) rat at 10 mg/kg, po; type: ADME, organism-based; parameters: dose 10 mg/kg, route oral; conditions: in vivo; procedure, shortened: as §3
Rattus norvegicus [11] = assay: Increase of PTH level in rat plasma at 10 mg/kg, po after 2 hrs by ELISA; type: functional, organism-based; parameters: dose 10 mg/kg
Rattus norvegicus [12] = assay: Increase of PTH level in rat plasma at 10 mg/kg, po after 30 mins by ELISA; type: functional
Rattus norvegicus [13] = assay: Induction of bone formation in osteopenic ovariectomized CD(SD)IGS rat model assessed as proximal tibia bone mineral density at 10 mg/kg, po administered once daily for 3 months measured after 1 day last post treatment (reference value: 649+/- 8 mg/cm3); type: functional
Rattus norvegicus [14] = assay: Induction of bone formation in osteopenic ovariectomized CD(SD)IGS rat model assessed as plasma osteocalcin level at 10 mg/kg, po administered once daily for 3 months measured after 2 months by RIA (reference value: 21.1+/- 2.4 ng/ml); type: functional
Rattus norvegicus [15] = assay: Induction of bone formation in osteopenic ovariectomized CD(SD)IGS rat model assessed as distal femur BMD at 10 mg/kg, po administered once daily for 3 months measured after 1 day last post treatment (reference value: 622+/- 7 mg/cm3); type: functional

| Compound | IC50 [1] | solubility thermodynamic [2] | also measured |
| --- | --- | --- | --- |
| CCC(CC)(NC(=O)c1cnn2c1NC(c1ccccc1)CC2(C)C)c1cccc(F)c1 (stereo not drawn) | 0.025 µM |  |  |
| CCC(CC)(NC(=O)c1cnn2c1N[C@H](c1ccccc1)CC2(C)C)c1ccc(C)cc1 | 0.031 µM |  |  |
| CCC(CC)(NC(=O)c1cnn2c1NC(c1ccccc1)CC2(C)C)c1ccccc1F (stereo not drawn) | 0.012 µM |  |  |
| CCC(CC)(NC(=O)c1cnn2c1NC(c1ccccc1)CC2(C)C)c1ccc(C)cc1.CS(=O)(=O)O (stereo not drawn) |  | 118 µg/mL |  |
| CCC(CC)(NC(=O)c1cnn2c1NC(c1ccccc1)CC2(C)C)c1ccc(OC(C)=O)cc1 (stereo not drawn) | 0.031 µM |  |  |
| CCC(CC)(NC(=O)c1cnn2c1NC(c1ccccc1)CC2(C)C)c1ccc(Cl)cc1 (stereo not drawn) | 0.0074 µM | 54 µg/mL (≈ 120 µM) | Papp (Caco-2 [3]): 36.8 10^-6 cm/s; microsomal CLint [4]: 57 µL/min/mg; Papp (Caco-2 [5]): 52.6 10^-6 cm/s; microsomal CLint [6]: 18 µL/min/mg |
| CCC(CC)(NC(=O)c1cnn2c1NC(c1ccccc1)CC2(C)C)c1ccc(F)cc1 (stereo not drawn) | 0.0073 µM | 8.5 µg/mL (≈ 19.6 µM) | microsomal CLint [4]: 129 µL/min/mg; microsomal CLint [6]: 89 µL/min/mg |
| CCC(CC)(NC(=O)c1cnn2c1NC(c1ccccc1)CC2(C)C)c1ccc(Cl)cc1.Cl (stereo not drawn) |  | 126 µg/mL | MRT [7]: 5.65 h; AUC(0-t) at 24 h [8]: 2460 ng·h/mL; Tmax [9]: 0.67 h; Cmax [10]: 374 ng/mL |
| CCC(CC)(NC(=O)c1cnn2c1NC(c1ccccc1)CC2(C)C)c1ccc(C(F)(F)F)cc1 (stereo not drawn) | 0.0076 µM | 4.6 µg/mL (≈ 9.49 µM) | Papp (Caco-2 [3]): 24.2 10^-6 cm/s; microsomal CLint [4]: 13 µL/min/mg; Papp (Caco-2 [5]): 32.7 10^-6 cm/s; microsomal CLint [6]: 14 µL/min/mg |
| CCC(=O)Oc1ccc(C(CC)(CC)NC(=O)c2cnn3c2NC(c2ccccc2)CC3(C)C)cc1 (stereo not drawn) | 0.012 µM |  |  |
| CC(C)C(NC(=O)c1cnn2c1NC(c1ccccc1)CC2(C)C)(c1ccc(C(F)(F)F)cc1)C(C)C (stereo not drawn) | 0.03 µM |  |  |
| CCC(CC)(NC(=O)c1cnn2c1NC(c1ccccc1)CC2(C)C)c1ccc(C)cc1 (racemic) |  |  | Activity (Rattus norvegicus [11]): inactive |
| CCC(CC)(NC(=O)c1cnn2c1NC(c1ccccc1)CC2(C)C)c1ccc(C)cc1.Cl (racemic) | 0.0049 µM | 140 µg/mL | Papp (Caco-2 [3]): 42.7 10^-6 cm/s; MRT [7]: 5.65 h; Activity (Rattus norvegicus [12]): 120 pg/mL; Papp (Caco-2 [5]): 58.9 10^-6 cm/s; Activity (Rattus norvegicus [13]): 700 mg/cm3; Activity (Rattus norvegicus [14]): 28.4 ng/mL; Activity (Rattus norvegicus [15]): 660 mg/cm3; AUC(0-t) at 24 h [8]: 2460 ng·h/mL; Tmax [9]: 0.67 h; Cmax [10]: 374 ng/mL |
| CC(=O)O.CCC(CC)(NC(=O)c1cnn2c1NC(c1ccccc1)CC2(C)C)c1ccc(Cl)cc1 (stereo not drawn) |  | 202 µg/mL |  |
| CCCCC(CCCC)(NC(=O)c1cnn2c1NC(c1ccccc1)CC2(C)C)c1ccc(C(F)(F)F)cc1 (stereo not drawn) | 0.023 µM |  |  |
| O=C(NC(c1ccccc1)c1ccccc1)c1cnn2c1N[C@H](c1ccccc1)C[C@@H]2C(F)(F)F | 0.38 µM |  |  |

| Compound | IC50 [1] | solubility thermodynamic [2] | also measured |
| --- | --- | --- | --- |
| CCCC(CCC)(NC(=O)c1cnn2c1NC(c1ccccc1)CC2(C)C)c1ccc(C(F)(F)F)cc1 (stereo not drawn) | 0.0044 µM |  |  |
| CCOC(=O)c1ccc(C(CC)(CC)NC(=O)c2cnn3c2NC(c2ccccc2)CC3(C)C)cc1 (stereo not drawn) [listing 1 of 2 here] | 0.0052 µM | 5.4 µg/mL (≈ 11.1 µM) |  |
| CC1(C)CC(c2ccccc2)Nc2c(C(=O)NC(c3ccc(C(F)(F)F)cc3)(C3CCCCC3)C3CCCCC3)cnn21 (stereo not drawn) | 0.15 µM |  |  |
| CC(C)(NC(=O)c1cnn2c1NC(c1ccccc1)CC2(C)C)c1ccc(C(F)(F)F)cc1 (stereo not drawn) | 0.0035 µM |  |  |
| CCC(CC)(NC(=O)c1cnn2c1NC(c1ccccc1)CC2(C)C)c1ccc(OCc2ccccc2)cc1 (stereo not drawn) | 0.0085 µM | 24.3 µg/mL (≈ 46.5 µM) | microsomal CLint [4]: 24 µL/min/mg; microsomal CLint [6]: 48 µL/min/mg |
| CCC(CC)(NC(=O)c1cnn2c1NC(c1ccccc1)CC2(C)C)c1ccc(Cl)cc1.O=S(=O)(O)O (stereo not drawn) |  | 202 µg/mL |  |
| CCC(CC)(NC(=O)c1cnn2c1NC(c1ccccc1)CC2(C)C)c1ccc(COC(C)=O)cc1 (stereo not drawn) | 0.014 µM |  |  |
| CCC(CC)(NC(=O)c1cnn2c1NC(c1ccccc1)CC2(C)C)c1ccc(Cl)cc1.CS(=O)(=O)O (stereo not drawn) |  | 164 µg/mL |  |
| CCOC(=O)c1ccc(C(CC)(CC)NC(=O)c2cnn3c2NC(c2ccccc2)CC3(C)C)cc1 (stereo not drawn) [listing 2 of 2 here] |  |  | microsomal CLint [4]: 138 µL/min/mg; microsomal CLint [6]: 91 µL/min/mg |
| CCC(CC)(NC(=O)c1cnn2c1NC(c1ccccc1)CC2(C)C)c1ccc(C)cc1 (stereo not drawn) | 0.0055 µM | 15.6 µg/mL (≈ 36.2 µM) | microsomal CLint [4]: 164 µL/min/mg; microsomal CLint [6]: 122 µL/min/mg |
| CCC(CC)(NC(=O)c1cnn2c1NC(c1ccccc1)CC2(C)C)c1cccc(Cl)c1 (stereo not drawn) | 0.017 µM |  |  |
| CCC(CC)(NC(=O)c1cnn2c1NC(c1ccccc1)CC2(C)C)c1ccccc1 (stereo not drawn) | 0.0034 µM | 22.3 µg/mL (≈ 53.5 µM) | microsomal CLint [4]: 215 µL/min/mg; microsomal CLint [6]: 209 µL/min/mg |
| CCC(CC)(NC(=O)c1cnn2c1N[C@@H](c1ccccc1)CC2(C)C)c1ccc(C)cc1 | 0.0023 µM |  |  |
| O=C(NCc1ccc(C(F)(F)F)cc1)c1cnn2c1N[C@H](c1ccccc1)C[C@@H]2C(F)(F)F | 2.9 µM |  |  |
| CCC(CC)(NC(=O)c1cnn2c1NC(c1ccccc1)CC2(C)C)c1ccc(OC)cc1 (stereo not drawn) | 0.0066 µM | 59.6 µg/mL (≈ 133 µM) | microsomal CLint [4]: 158 µL/min/mg; microsomal CLint [6]: 67 µL/min/mg |
